Test [1] deals with T1, Serine/threonine-protein kinase ULK1 (Homo sapiens) (UniProt O75385).
T1 sequence (whole entry): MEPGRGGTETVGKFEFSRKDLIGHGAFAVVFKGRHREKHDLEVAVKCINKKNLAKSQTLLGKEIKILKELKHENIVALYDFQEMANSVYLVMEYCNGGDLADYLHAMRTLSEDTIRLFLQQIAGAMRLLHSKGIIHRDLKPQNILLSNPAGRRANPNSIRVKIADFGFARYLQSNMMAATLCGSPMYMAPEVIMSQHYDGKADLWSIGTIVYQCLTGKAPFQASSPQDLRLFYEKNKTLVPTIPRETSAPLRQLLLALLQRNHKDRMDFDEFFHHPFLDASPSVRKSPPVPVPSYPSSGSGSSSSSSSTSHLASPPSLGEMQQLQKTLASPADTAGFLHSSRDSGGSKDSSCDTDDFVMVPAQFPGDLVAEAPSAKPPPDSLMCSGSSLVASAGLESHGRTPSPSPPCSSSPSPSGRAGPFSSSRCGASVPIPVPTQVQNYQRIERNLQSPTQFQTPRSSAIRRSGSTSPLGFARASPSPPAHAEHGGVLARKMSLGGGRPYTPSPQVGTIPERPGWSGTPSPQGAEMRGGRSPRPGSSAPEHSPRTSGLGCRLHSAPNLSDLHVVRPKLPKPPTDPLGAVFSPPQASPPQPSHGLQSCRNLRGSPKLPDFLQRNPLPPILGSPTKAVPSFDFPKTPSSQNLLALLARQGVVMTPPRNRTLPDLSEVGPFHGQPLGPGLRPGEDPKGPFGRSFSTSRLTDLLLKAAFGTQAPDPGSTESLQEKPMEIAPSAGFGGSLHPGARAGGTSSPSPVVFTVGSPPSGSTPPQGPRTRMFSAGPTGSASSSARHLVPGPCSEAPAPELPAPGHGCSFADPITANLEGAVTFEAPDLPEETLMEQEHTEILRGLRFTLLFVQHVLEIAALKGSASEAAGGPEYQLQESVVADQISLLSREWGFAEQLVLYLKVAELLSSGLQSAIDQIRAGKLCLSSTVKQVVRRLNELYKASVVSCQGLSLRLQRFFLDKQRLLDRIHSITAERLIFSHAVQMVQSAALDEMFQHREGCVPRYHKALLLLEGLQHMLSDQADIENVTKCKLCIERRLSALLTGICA
The test is described as follows: Induction of human recombinant N-terminal GST tagged-ULK1 (1 to 649 residues) kinase activity expressed in baculovirus infected insect Sf9 cells at 100 nM using MBP as substrate after 60 mins by ADP-glo assay relative to control. Summed up: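 Recombinant human ULK1 (10 ng) with MBP (0.1 µg/µl)/10 µM ATP and compound at 100 nM in 40 mM Tris pH 7.5, 20 mM MgCl2, 50 µM DTT, 0.1 mg/ml BSA. Incubated 60 min at room temperature; ADP-Glo luminescence read. Three independent experiments, mean ± SEM.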
(In general: ADP-Glo first removes unused ATP, then detects ADP through luciferase.)

Test [2] concerns the target T1, Serine/threonine-protein kinase ULK1 (Homo sapiens). The test is described as follows: Induction of ULK1-mediated autophagy in human SH-SY5Y cells at 1 uM after 6 hrs by MDC-staining based flow cytometric analysis relative to control. The class given is cell-based. An outline of the steps: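 Autophagy scored as percentage of MDC-positive SH-SY5Y cells by flow cytometry after 1 µM compound; mean ± SEM.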
In general terms: Flow cytometry measures light scatter and fluorescence of single cells or particles in a stream.

SMILES strings stand for the structures.

Our source for the Activity values is ChEMBL document CHEMBL4196093, “Small-Molecule Activator of UNC-51-Like Kinase 1 (ULK1) That Induces Cytoprotective Autophagy for Parkinson's Disease Treatment” (J Med Chem, 2018).

With `COc1ccc(CCNC(=O)N[C@@H](C(=O)Nc2ccc(C)cc2)c2ccccc2)cc1OC`, the Activity in test [1] was determined as 148%; in test [2] it was 24.3%.

Take `Cc1cccc(C)c1NC(=O)N[C@@H](C(=O)Nc1cccc(Br)c1)c1ccccc1`: the values for the Activity in test [1] and in test [2] were 155% and 27.1%, respectively.

For `COc1ccc(C(=O)OC(CN2CCN(c3ccc(OC)cc3)CC2)c2ccccc2)cc1` (configuration not stated), the Activity in test [1] was 155%; in test [2], 11.2%.

For `O=C(Nc1cccc2ccccc12)N[C@@H](C(=O)Nc1cc(F)ccc1F)c1ccccc1`, the Activity in test [1] is 151%; in test [2] it was 22.3%.

Turning to `COc1ccc(CCNC(=O)N[C@@H](C(=O)Nc2c(C)cccc2C)c2ccccc2)cc1OC`, the Activity in test [1] is 144%; in test [2], 23.2%.

With `O=C(Nc1cccc(Br)c1)[C@H](NC(=S)Nc1ccccc1)c1ccccc1`, the figures for the Activity in test [1] and in test [2] were 176% and 32.9%, respectively.

As to `CN1CCN(CC(OC(=O)Cc2ccccn2)c2ccccc2)CC1` (configuration not stated), the values for the Activity in test [1] and in test [2] were 143% and 9.99%, respectively.

For the compound `Cc1cccc(C)c1NC(=O)N[C@@H](C(=O)Nc1cc(F)ccc1F)c1ccccc1`, the Activity in test [1] was 147%; in test [2], 24.9%.

As to `O=C(Nc1ccc(C(F)(F)F)cc1)N[C@@H](C(=O)Nc1cccc(Br)c1)c1ccccc1`, the Activity in test [1] was 179%; in test [2], 33.6%.

`C[C@@H](NC(=O)[C@H](NC(=O)Nc1cccc(Cl)c1)c1ccccc1)c1ccccc1`: the Activity in test [1] is 169%; in test [2] it was 22.7%.

In the case of `O=C(Nc1ccc(F)cc1F)[C@H](NCCc1ccc(O)cc1)c1ccccc1`, the results for the Activity in test [1] and in test [2] were 198% and 32.1%, respectively.

For `C[C@@H](NC(=O)[C@H](NC(=S)Nc1ccccc1)c1ccccc1)c1ccccc1`, the values for the Activity in test [1] and in test [2] were 169% and 32.2%, respectively.

As for `Cc1cccc(C)c1NC(=O)N[C@@H](C(=O)N[C@H](C)c1ccccc1)c1ccccc1`, the Activity in test [1] came out at 144%; in test [2] it was 16.2%.

With `COc1ccc(N2CCN(CC(OC(=O)c3ccc(F)cc3)c3ccccc3)CC2)cc1` (configuration not stated), the Activity in test [1] is 168%; in test [2], 11.1%.

Consider `COc1cccc(CCN[C@@H](C(=O)Nc2ccccc2C)c2ccccc2)c1`, for which the Activity was 140% in test [1] and 16.2% in test [2].

Turning to `Cc1ccccc1NC(=O)[C@H](NC(=S)Nc1ccccc1)c1ccccc1`, the Activity in test [1] was 179%; in test [2], 36.2%.

Take `COc1ccc(N2CCN(CC(OC(=O)c3ccc(-c4ccccc4)cc3)c3ccccc3)CC2)cc1` (configuration not stated): the Activity in test [1] was determined as 147%; in test [2], 9.2%.

As to `COc1ccc(NC(=O)N[C@@H](C(=O)N[C@H](C)c2ccccc2)c2ccccc2)cc1`, the Activity was determined as 145% in test [1] and 19.2% in test [2].

For `COc1ccc(N2CCN(CC(OC(=O)c3ccc(C(F)(F)F)cc3)c3ccccc3)CC2)cc1` (configuration not stated), the Activity was determined as 171% in test [1] and 14.2% in test [2].

`COc1ccc(CC(=O)OC(CN2CCN(C)CC2)c2ccccc2)cc1OC` (configuration not stated): the Activity in test [1] was 139%; in test [2], 6.22%.

Regarding `CN1CCN(CC(OC(=O)c2ccc(-c3ccccc3)cc2)c2ccccc2)CC1` (configuration not stated), the figures for the Activity in test [1] and in test [2] were 142% and 7.41%, respectively.

In the case of `Cc1ccccc1NC(=O)[C@H](NCCc1ccc(N(C)C)cc1)c1ccccc1`, the Activity in test [1] was 143%; in test [2], 13.5%.

With `O=C(Nc1ccc(F)cc1F)[C@H](NCCc1cccc(F)c1)c1ccccc1`, the Activity in test [1] was 161%; in test [2], 23.4%.

Consider `CN(C)c1ccc(CCN[C@@H](C(=O)Nc2ccc(F)cc2F)c2ccccc2)cc1`, for which the Activity in test [1] was 149%; in test [2] it was 20.2%.

As to `O=C(Nc1cccc(Br)c1)[C@H](NC(=S)Nc1cc(C(F)(F)F)cc(C(F)(F)F)c1)c1ccccc1`, the figures for the Activity in test [1] and in test [2] were 217% and 39.6%, respectively.

Consider `CN1CCN(CC(OC(=O)c2ccccc2C(F)(F)F)c2ccccc2)CC1` (configuration not stated), for which the Activity in test [1] stood at 151%; in test [2], 10%.

Take `Cc1ccccc1NC(=O)[C@H](NCCc1ccc(Cl)c(Cl)c1)c1ccccc1`: the Activity amounted to 153% in test [1] and 20.3% in test [2].

Turning to `Cc1ccccc1NC(=O)[C@H](NC(=S)Nc1cc(C(F)(F)F)cc(C(F)(F)F)c1)c1ccccc1`, the figures for the Activity in test [1] and in test [2] were 205% and 43.1%, respectively.

On to `O=C(Nc1ccc(F)cc1F)[C@H](NCCc1cccc2ccccc12)c1ccccc1`, for which the Activity worked out at 168% in test [1] and 26.2% in test [2].

Regarding `COc1ccc(CCNC(=S)N[C@@H](C(=O)Nc2ccccc2)c2ccccc2)cc1OC`, the Activity in test [1] is 170%; in test [2], 36.7%.

Take `Cc1ccccc1NC(=O)[C@H](NC(=O)Nc1c(C)cccc1C)c1ccccc1`: the Activity was found to be 149% in test [1] and 24.2% in test [2].

Consider `COc1ccc(N2CCN(CC(OC(=O)c3ccc(C)cc3)c3ccccc3)CC2)cc1` (configuration not stated), for which the figures for the Activity in test [1] and in test [2] were 139% and 4.51%, respectively.

Regarding `C[C@@H](NC(=O)[C@H](NC(=S)Nc1cc(C(F)(F)F)cc(C(F)(F)F)c1)c1ccccc1)c1ccccc1`, the Activity is 178% in test [1] and 32.9% in test [2].

On to `Cc1ccccc1NC(=O)[C@H](NCCc1ccc(F)cc1)c1ccccc1`, for which the figures for the Activity in test [1] and in test [2] were 164% and 24.5%, respectively.

Take `COc1ccc(CCNC(=O)N[C@@H](C(=O)Nc2ccccc2Cl)c2ccccc2)cc1OC`: the Activity in test [1] amounted to 152%; in test [2], 27.9%.

Take `COc1ccc(N2CCN(CC(OC(=O)c3cccc(Cl)c3)c3ccccc3)CC2)cc1` (configuration not stated): the Activity in test [1] amounted to 163%; in test [2] it was 13.4%.

Regarding `COc1ccc(N2CCN(CC(OC(=O)c3cccc(C(F)(F)F)c3)c3ccccc3)CC2)cc1` (configuration not stated), the values for the Activity in test [1] and in test [2] were 162% and 11.6%, respectively.

Consider `O=C(Nc1ccc(C(F)(F)F)cc1)N[C@@H](C(=O)Nc1cc(F)ccc1F)c1ccccc1`, for which the figures for the Activity in test [1] and in test [2] were 227% and 43.6%, respectively.

On to `COc1ccc(CCNC(=S)N[C@@H](C(=O)Nc2cc(C(F)(F)F)cc(C(F)(F)F)c2)c2ccccc2)cc1OC`, for which the Activity in test [1] is 184%; in test [2], 39%.

Consider `COc1ccc(CCNC(=O)N[C@@H](C(=O)Nc2ccc(C(F)(F)F)cc2)c2ccccc2)cc1OC`, for which the Activity in test [1] came to 163%; in test [2], 33.5%.

As for `Cc1ccccc1NC(=O)[C@H](NCCc1ccc2[nH]ccc2c1)c1ccccc1`, the Activity worked out at 144% in test [1] and 16.8% in test [2].

Regarding `COc1ccc(CCNC(=O)N[C@@H](C(=O)Nc2cccc3ccccc23)c2ccccc2)cc1OC`, the Activity is 139% in test [1] and 20.9% in test [2].

Turning to `Cc1ccc(NC(=O)N[C@@H](C(=O)Nc2ccccc2C)c2ccccc2)cc1`, the Activity in test [1] worked out at 174%; in test [2] it was 34.9%.

For the compound `Cc1ccc(NC(=O)N[C@@H](C(=O)N[C@H](C)c2ccccc2)c2ccccc2)cc1`, the Activity was determined as 148% in test [1] and 16.6% in test [2].

Turning to `Cc1ccccc1NC(=O)[C@H](NCCc1ccc(O)cc1)c1ccccc1`, the results for the Activity in test [1] and in test [2] were 158% and 21%, respectively.

Take `O=C(Nc1ccc(F)cc1F)[C@H](NCCc1ccc(Br)cc1)c1ccccc1`: the Activity worked out at 171% in test [1] and 28.2% in test [2].

Turning to `O=C(Nc1ccccc1Cl)N[C@@H](C(=O)Nc1cccc(Br)c1)c1ccccc1`, the Activity in test [1] was 161%; in test [2], 26.3%.

On to `Cc1ccc(CCN[C@@H](C(=O)Nc2ccccc2C)c2ccccc2)cc1`, for which the Activity in test [1] worked out at 139%; in test [2], 13.8%.

In the case of `C[C@@H](NC(=O)[C@H](NC(=O)Nc1ccc(C(F)(F)F)cc1)c1ccccc1)c1ccccc1`, the figures for the Activity in test [1] and in test [2] were 209% and 38.3%, respectively.

In the case of `Cc1ccccc1NC(=O)[C@H](NCCc1cc(Cl)ccc1O)c1ccccc1`, the Activity was determined as 146% in test [1] and 15.3% in test [2].

Turning to `Cc1ccccc1NC(=O)[C@H](NC(=O)Nc1cccc2ccccc12)c1ccccc1`, the figures for the Activity in test [1] and in test [2] were 146% and 24.4%, respectively.
